Data on 12 molecules can be found in publication PMC5856940 (Saudi Pharmaceutical Journal : SPJ, 2018).

In one data set the test system is U-87 MG cells. As to the kind of experiment: Cytotoxicity in glioma cells, trypan blue assay. As to conditions: 100 µM, 24 h. In kind it is cell-based, Human. The essentials: (§1)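 U-87 MG cells were grown in MEM with L-glutamine, and 1321N1 cells in DMEM with L-glutamine plus 2 mM sodium pyruvate. Both media had 10% FBS, penicillin/streptomycin and amphotericin B, at 37 °C and 5% CO2. Cells were seeded at 1 × 10^5 per well, grown 48 h, then exposed 24 h to 100 µM test compound, 0.1% DMSO or 100 µM temozolomide. Cells were trypsinised and scored by trypan blue. Biological and technical repeats were run.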

Data set [1] has as its system HEK293T cells. As to the kind of experiment: Cytotoxicity screening of AHAMCs, trypan blue exclusion assay. In kind it is cell-based, Human. As to conditions: 25 mM, 24 h. The essentials: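 HEK293T cells were grown in DMEM with 10% FBS, 1mM pyruvate and antibiotics/antifungal at 37 °C and 5% CO2. Cells were seeded at 1 × 10^6 per well, grown 24 h, then given fresh medium. Test compound (100 mM DMSO stock, diluted in DMSO then dH2O) was added at 25 mM for 24 h. Cells were trypsinised (0.5%) and live/dead cells counted by trypan blue on a Bürker hemocytometer under bright field.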

Data set [2] concerns HEK293T cells. As to the kind of experiment: Dose-dependent response. Type of data set: cell-based, Human. As to conditions: 24 h; for IC50: cell death, trypan blue, 6.25-100 mM; for cytotoxicity at higher concentrations: 50 and 100 mM. The essentials:
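HEK293T cells were seeded at 1 × 10^6 per well and grown 24 h. Medium was replaced with medium holding test compound at 6.25, 12.5, 25, 50 or 100 mM for 24 h. Read-out was trypan blue exclusion, with % cell death = dead/total cells × 100. IC50 was taken from a fitted concentration–effect curve. Three technical and biological repeats were done.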

The test system of a further data set is 1321N1 cells. The data set is described as follows: Cytotoxicity in glioma cells, trypan blue assay. As to conditions: 1321N1, 100 µM, 24 h. In kind it is cell-based, Human. The essentials: as §1
Data set [3] concerns HEK293T cells. The data set is described as follows: Differentiation of apoptosis and necrosis by PI staining. In kind it is cell-based, Human. As to conditions: for cell death compared to the other compounds: IC50, 24 and 48 h. The essentials: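 HEK293T cells (1 × 10^6 per well) were grown 24 h, then resuspended in medium with test compound at one fixed concentration for 24 or 48 h. Cells were washed three times in DPBS, trypsinised, washed again, and stained 5 min with 1 mg/mL PI in 2× SSC. Nuclei were imaged by confocal microscopy (ex 535, em 617 nm) and scored as apoptotic or necrotic. About 100 cells were counted per sample, with three technical and biological repeats.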

The test system of data set [4] is HEK293T cells. The data set is described as follows: Externalized phosphatidylserine, Annexin-V staining. Type of data set: cell-based, Human. The essentials:
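HEK293T cells were exposed to test compound for 24 or 48 h, trypsinised, washed three times in DPBS and resuspended in annexin-binding buffer. Alexa Fluor 350 Annexin-V conjugate was added for 15 min at 37 °C, and cells were washed in binding buffer. Imaging was by confocal microscopy (ex 346, em 442 nm). About 100 cells were analysed per sample, with three technical and biological repeats.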

The subject of data set [5] is Syrian Hamster Embryo (SHE) cells. The note with it: 60 µM ref Hahnel et al., 1999; cited from earlier work.

As to “5-(2-(2-hydroxyphenyl) hydrazono)pyrimidine-2,4,6(1H,3H,5H)-trione [Compound 5]”, in the data set on U-87 MG cells, the “lower inhibitory effect compared to temozolomide” value is recorded as 10% and the mortality – broadly, the percentage killed – is reported as 10%. In the data set on HEK293T cells [1], the cytotoxicity was found to be 46%. For the same molecule, in the data set on HEK293T cells [2], the cell death is on record as around 80% and the half-inhibitory concentration (IC50) (as a rule, the concentration that inhibits the measured activity by half) was found to be 50.9 ± 2.5 mM. Besides, in the data set with 1321N1 cells, the “higher inhibitory effect compared to temozolomide” value came out at 10% and the mortality was 20%. Moreover, in the data set on HEK293T cells [3] (IC50 of compound, 24 h), the apoptosis entry is “about 40%” and the necrosis result is “about 20%”. Also, in the data set on HEK293T cells [3] (IC50 of compound, 48 h), the apoptosis result was “≈ 60%”, the cell death is recorded as around 80% and the necrosis result was “about 20%”. Further, the “apoptotic effect (Annexin-V)” value in the data set with HEK293T cells [4] (24 h and 48 h) is listed as “more apoptotic effect compared to the other compounds”.
Take “(E)-3-(2-(1-ethoxy-1,3-dioxobutan-2-ylidene)hydrazinyl)-2-hydroxy-5-nitrobenzenesulfonic acid [Compound 1]”: in the data set on HEK293T cells [1], the cytotoxicity is reported as at most 30%.
Same read-out and setting: next, “2-(2-(2,4-dioxopentan-3-ylidene)hydrazinyl)phenylarsonic acid [Compound 12]”: at most 30%.
“5-chloro-3-(2-(4,4-dimethyl-2,6-dioxocyclohexylidene)hydrazinyl)-2-hydroxybenzenesulfonic acid [Compound 8]” had a cytotoxicity in the data set with HEK293T cells [1] of 45%. In the data set on HEK293T cells [2], this molecule returned a cell death of around 80% and an IC50 of 75.5 ± 2.3 mM. Further, the “apoptosis/necrosis response compared with compound 5” value in the data set on HEK293T cells [3] (IC50, 48 h) is listed as “lower response”. The “level of apoptosis (Annexin-V)” value in the data set with HEK293T cells [4] (48 h) is “lower level of apoptosis”.
In turn, “5-(2-(4,4-dimethyl-2,6-dioxocyclohexylidene)hydrazinyl)-4-hydroxybenzene-1,3-disulfonic acid [Compound 9]” came in with a cytotoxicity in the data set on HEK293T cells [1] of 42%. In the data set on HEK293T cells [2], the “cytotoxicity at higher concentrations” value was “did not elicit significant cytotoxicity”. In the data set on HEK293T cells [3], the “cell death compared to the other compounds” value is on record as “less cell death”.
Turning to `C[C@@H]1Cc2c(Cl)cc(C(=O)N[C@@H](Cc3ccccc3)C(=O)O)c(O)c2C(=O)O1` [Ochratoxin A], the “intracellular calcium increase compared to untreated cells” value in data set [5] was 45%.
In turn, “(Z)-5-chloro-2-hydroxy-3-(2-(4,4,4-trifluoro-1,3-dioxo-1-(thiophen-2-yl)butan-2-ylidene)hydrazinyl)benzenesulfonic acid [Compound 3]” displayed a cytotoxicity in the data set on HEK293T cells [1] of at most 30%.
In the data set on HEK293T cells [1], “2-(2-(2-hydroxy-4-nitrophenyl)hydrazono)-2H-indene-1,3-dione [Compound 2]” yielded a cytotoxicity of at most 30%.
Molecule “5-chloro-2-hydroxy-3-(2-(2,4,6-trioxo-tetrahydropyrimidin-5(6H)-ylidene)hydrazinyl)benzenesulfonic acid [Compound 4]” registered a cytotoxicity in the data set on HEK293T cells [1] of at most 30%.
Still for that read-out and setting: to “5-(2-(2-hydroxy-4-nitrophenyl)hydrazono)pyrimidine-2,4,6(1H,3H,5H)-trione [Compound 7]” belongs at most 30%.
In the data set on HEK293T cells [1], “4-hydroxy-5-(2-(2,4,6-trioxo-tetrahydro-pyrimidin-5(6H) ylidene)hydrazinyl)benzene-1,3-disulfonic acid [Compound 6]” came in with a cytotoxicity of 36%. For the same molecule, in the data set on HEK293T cells [2], the “cytotoxicity at higher concentrations” value was “did not elicit significant cytotoxicity” and the IC50 came out at 77.08 ± 0.5 mM. In addition, the “cell death compared to the other compounds” value in the data set on HEK293T cells [3] is listed as “less cell death”.
Consider “5-(2-(2,4-dioxopentan-3-ylidene)hydrazinyl)-2,3-dihydrophthalazine-1,4-dione [Compound 13]”, for which, in the data set on HEK293T cells [1], the cytotoxicity is on record as at most 30%.
